Assay outcomes from PubChem.
A selection: hits, their analogues and other compounds. The true share with any hit is near 2.3%.
KLF5 inhibitor – inhibitors of KLF5 expression | DLD-1 KLF5 promoter-luciferase reporter, luminescence | inhibition, % at 5 µM | actives 0.23% (n = 290,000) | AID 1700;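 active means inhibition above a per-plate limit of that plate's mean compound inhibition plus 3 SD, cut at about 60% in these data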;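 further: higher means less KLF5 promoter-driven luciferase light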
Bfl-1 A1 inh – inhibitors of the anti-apoptotic protein A1, read as caspase activation; caspase activation, % (test concentration not listed); actives 0.066% (n = 330,000); MEF A1-2A-BIM cells, Caspase-Glo 3/7 luminescence, 3 h; percent of clofoctol response, vehicle zero; AID 2462;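 active means over half of replicate activation scores above 10%, or exactly half above 10 with the replicate mean above 10; inconclusive means replicate mean below 10 yet half the replicates above 10; inactive means over half of replicates below 10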
Beta cell apopt – beta cell apoptosis inhibition | INS-1E cytokine-induced death, ATP luminescence, 48 h; percent of positive-control rescue, neutral wells zero | protection from apoptosis, % (concentration not given with the values) | actives 0.8% (n = 300,000);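 active means Every replicate reaches about 75%, or at least half do and their mean reaches it too, limit read from the data; inconclusive means At least half of replicates reach the limit but their mean does not; inactive means Under half of replicates reach the limit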;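 further: higher means more ATP so stronger rescue from cytokine killing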
T cruzi inh – blocks replication of Trypanosoma cruzi; T. cruzi beta-gal in NIH3T3, luminescence, 90 h; inhibition, % (test concentration not listed); actives 1.4% (n = 300,000);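 active means mean inhibition across valid replicates above about 55%, limit read from the data; inconclusive means mean below that limit but half or more replicates reach it; inactive means mean below it, under half of replicates reach it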;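 further: signal also drops with host cell toxicity which is not excluded here; higher percent means less beta-gal luminescence so fewer parasites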
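Assay system: NIH/3T3 fibroblasts plus reporter T. cruzi. Amount: NIH/3T3 cells, 5,000 per well. Buffer or medium: DMEM, 2% fetal bovine serum. Doses: compound pinned at 50 nL/well, DMSO. Schedule: ≥90 h infection period, 3 h prior cell attachment. Signal: luminescent β-galactosidase signal after 60 min lysis. Read-out: parasite load inhibition, %.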
HIF activator – HIF pathway transcriptional activation | AID 1910 | U2OS HRE-luciferase reporter, luminescence; normalized: DMSO 0%, desferrioxamine 100% | actives 0.32% (n = 300,000) | activation, % at 7.5 µM (by protocol);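 active means mean activation of at least 10% of the iron chelator positive control signal, with at least half of replicates also reaching 10%; inconclusive means mean and replicate majority disagree about reaching 10%; inactive means mean and most replicates under 10%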
Each line names hits and unclear results; the compound was inactive in the other large screens.

O=C1C=C(N2CCOCC2)c2ccccc2C1=O	Beta cell apopt 104
CCC(O)C1CCN(C(=O)c2cc(COc3ccc(F)cc3F)on2)CC1 (centres undefined)	none (no result: Bfl-1 A1 inh, Beta cell apopt)
CCCCOc1cccc(-c2cc(C(=O)NNC(=S)NCC)c3ccccc3n2)c1	none
CCN(CC)CCSc1nc2ccccc2c(=S)n1-c1ccccc1	T cruzi inh 64
COc1cccc(-c2cc3nc4c(c(NCC(C)(C)CN(C)C)n3n2)CCCC4)c1	T cruzi inh 61
CCc1ccc(C2C3=C(CC(C)(C)CC3=O)Nc3c2c(=O)[nH]c2nc(C)nn32)cc1 (centres undefined)	Bfl-1 A1 inh 6.1
Cc1cccc(NC(=O)N2CCC(NC(=O)C3CCCCC3)CC2)c1	none
O=C(COc1ccccc1)Nc1ccc2oc(=O)ccc2c1	none
Cc1ccc(Nc2nc(N/N=C\c3ccc4c(c3)OCO4)nc(N3CCOCC3)n2)cc1	T cruzi inh 58.0
O=C(Cn1nc2ccccc2n1)N/N=C/c1cc([N+](=O)[O-])ccc1O	none
CC(=O)c1ccc(N2CCC(c3cc(-c4ccc(Cl)cc4)n[nH]3)CC2)c([N+](=O)[O-])c1	T cruzi inh 74
COc1ccccc1C(=O)Nc1ccc2ccccc2c1	none (no result: KLF5 inhibitor)
O=C(Nc1cc(S(=O)(=O)N2CCCCC2)ccc1Cl)c1ccccc1NS(=O)(=O)c1ccc(F)cc1	Beta cell apopt 130
CCOC(=O)NC(=O)CN1C(=O)NC2(CCc3ccccc32)C1=O (centres undefined)	none
CCOc1ccc(CNS(=O)(=O)c2cccs2)cc1OCC	none
Cc1cc(N2CCN(c3nc4ccccc4s3)CC2)n2ncnc2n1	Beta cell apopt 87
c1cc(-c2noc(CC3CCCCC3)n2)ccn1	Beta cell apopt 79.1
c1ccc(-c2nnc3sc(-c4cc5ccccc5o4)nn23)cc1	HIF activator 17
Cc1ccccc1OCC(O)Cn1c(=N)n(Cc2ccccc2)c2ccccc21 (centres undefined)	T cruzi inh 54.7
CCOC(=O)C1CCCN(C(=O)c2ccc3oc(CCc4ccccc4)nc3c2)C1 (centres undefined)	HIF activator 63
CC(C)OCCCNc1ncnc2c1[nH]c1ccccc12	Beta cell apopt 125.2
CN(C)CCCN(C(=O)c1ccc(C(=O)c2ccccc2)cc1)c1nc2ccc(F)cc2s1	T cruzi inh 57
O=S(=O)(Nc1ccc(N2CCOCC2)cc1)c1c(F)cc(F)cc1Br	none
O=C(COc1ccc([N+](=O)[O-])cc1)Nc1ccc(C(=O)NCc2cccnc2)cc1	Beta cell apopt 101
O=C(CN(C(=O)c1csnn1)c1ccccc1Cl)NC1CCCC1	none
Cc1ccc(N=Nc2cc(C)ccc2O)c(C)c1	none
CN(C)S(=O)(=O)n1cc(/C=C(\NC(=O)c2ccccc2Cl)C(=O)N2CCOCC2)c2ccccc21	none
CCCc1sc(N/N=C/c2ccccn2)nc1-c1ccc(F)cc1	Beta cell apopt 90.9, T cruzi inh 54.8, HIF activator 19.8
O=[N+]([O-])c1ccc(S(=O)(=O)Nc2nnc(C(F)(F)F)s2)cc1	none
O=C(NCc1cccnc1)c1ccc(NC(=O)c2cccc([N+](=O)[O-])c2)cc1	Beta cell apopt 140
Cc1ccc(C(C)C)c(OCc2ccc(C(=O)N/N=C/c3ccc(O)cc3O)cc2)c1	Beta cell apopt 116.5
NC(=S)N/N=C/c1ccccc1	none
Cc1cccc(N2CCN(c3ccc(N4C(=O)CCCC4=O)cc3[N+](=O)[O-])CC2C)c1 (centres undefined)	HIF activator 78.8 (no result: Beta cell apopt)
O=c1c2cc([N+](=O)[O-])cc([N+](=O)[O-])c2[nH]n1-c1ccccc1	none
CC1CCN(C(=O)c2cc(S(=O)(=O)N3CCOCC3)ccc2N2CCCC2)CC1	none (no result: KLF5 inhibitor, T cruzi inh, HIF activator)
NC(N)=N/N=C/c1ccccc1	T cruzi inh 62 (no result: Beta cell apopt)
CCNC(=S)N(CCc1c(C)[nH]c2ccc(F)cc12)Cc1cccnc1	none
O=C1CN(c2nc(-c3cccnc3)nc3scc(-c4ccccc4)c23)CCN1	T cruzi inh 62.8
CNC[C@@H](Cc1ccccc1)NC[C@@H](CC1CCCCC1)NCCCc1ccccc1	Beta cell apopt 110
O=C(CCNC(=O)c1ccccc1Cl)Nc1nc(-c2ccc(F)cc2)cs1	none
Cc1ccc2[nH]cc(/C=C/c3cc[n+](C)cc3)c2c1	Beta cell apopt 120.8, T cruzi inh 58.8
Cc1c(NC(=O)C(C)OC(=O)c2ccc([N+](=O)[O-])s2)c(=O)n(-c2ccccc2)n1C (centres undefined)	T cruzi inh 86
O=C(NCCCCc1ccccc1)c1cc([N+](=O)[O-])cc([N+](=O)[O-])c1	T cruzi inh 63
